Screens from PubChem.
In the library only some 1.4% were active in any assay of this set; here they are far more common.
Tn7 DDE FP: DD(E)-Tn7 binding inhibition, primary FP screen; 0.13% of 370,000 active; inhibition, % at 8.3 µM; FP displacement of FITC-Tn7 peptide from fibrin DD(E); 0% = median of compound wells per plate; P02675;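 active = inhibition above the mean of compounds falling within the control limits plus 3 SD of them, cut at about 14% in these data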;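 also: 0% = plate median of compound wells and 100% = 10 µM Aha-Tn7 peptide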
Target sequence (P02675 whole entry, looked up): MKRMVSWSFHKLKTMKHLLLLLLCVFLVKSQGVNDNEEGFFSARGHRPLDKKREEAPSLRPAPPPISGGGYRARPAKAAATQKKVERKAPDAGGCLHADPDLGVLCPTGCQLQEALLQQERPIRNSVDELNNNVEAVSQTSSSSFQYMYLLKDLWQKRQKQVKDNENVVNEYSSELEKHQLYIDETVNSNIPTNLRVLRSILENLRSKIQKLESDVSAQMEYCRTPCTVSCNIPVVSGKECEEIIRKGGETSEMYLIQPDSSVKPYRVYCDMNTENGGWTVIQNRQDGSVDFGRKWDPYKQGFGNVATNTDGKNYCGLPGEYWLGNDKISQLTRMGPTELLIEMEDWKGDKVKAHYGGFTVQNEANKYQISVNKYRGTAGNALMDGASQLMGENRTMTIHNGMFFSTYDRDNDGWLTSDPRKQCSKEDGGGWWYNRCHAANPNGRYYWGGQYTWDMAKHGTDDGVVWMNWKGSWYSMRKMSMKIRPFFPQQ
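Test system: human clot-derived fibrin DD(E) complex / Quantity: 2 µM final DD(E) protein / Incubation: 10 min plus 3 h, room temperature / Measured by: fluorescence polarization / Benchmarks: high control of 10 µM Aha-Tn7 peptide / Replicates: singlicate testing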
Arrestin-AP2 inh: human beta-arrestin and AP2 interaction inhibition | FITC-arrestin peptide / GST-AP2 beads, flow cytometry; AP2 beta2 appendage carries R879A mutation | inhibition, % at 10 µM | AID 504490 | 0.31% of 340,000 active;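 active = inhibition above a set limit, near 3 SD of compounds lacking own fluorescence, cut at about 54% in these data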;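 also: plate controls were DMSO wells for no effect and 5 µM unlabelled arrestin peptide for full effect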
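Test system: GST-tagged AP2 beta2-adaptin appendage (R879A) on 4 µm glutathione beads; also added: fluorescein-tagged arrestin peptide at 50 nM final; timing: 12 min plus 1 h, RT; signal: flow cytometry, FL1 (488/535 nm); read-out: percent drop in bead-associated FITC signal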
CAL PDZ FP-1: inhibitors of human CAL PDZ peptide binding; 0.02% of 330,000 active; inhibition, % at 20 µM; purified CAL PDZ, TMR-peptide fluorescence polarization, 1 h; Q9HD26;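 active = highest replicate inhibition of at least 40%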;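 also: plate controls were DMSO neutral control wells for no effect and unlabeled competitor peptide control wells for full effect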
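material = purified tagged CAL PDZ domain construct (CerCALP) | buffer or medium = sodium phosphate/NaCl buffer pH 7.4 with TCEP, IgG, Thesit | reagent = TMR-labelled reporter peptide T*-PRC34 bound in PDZ groove | incubation = 1 h room-temperature incubation prior to read | measured by = fluorescence polarization (mP) | evaluation = percent inhibition from loss of millipolarization | control set = unlabelled peptide and DMSO controls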
Tn6 DDE FP: DD(E)-Tn6 binding inhibition, primary FP screen; P02675; Fibrin DD(E) TRITC-Tn6 fluorescence polarization displacement; inhibition, % at 8.3 µM; 0.21% of 370,000 active; AID 720509;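 active = inhibition above a per-campaign cutoff: mean of compounds within control limits plus 3 SD, cut at about 15% in these data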;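 also: 0% = median of all compound wells on the plate and 100% = blocking peptide control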
CAL PDZ FP-2: blocks peptide binding to the human CAL PDZ domain | Q9HD26 | purified CAL PDZ, TMR-peptide fluorescence polarization, 1 h | inhibition, % at 24.9 µM | 0.92% of 300,000 active;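 active = mean inhibition of at least 30% with at least half of replicates also reaching 30%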;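 also: 0% = DMSO neutral control and 100% = excess unlabeled competitor peptide PRC23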
Active calls of the source: *; . = no result given; + = active, no number.

SMILES	Tn7 DDE FP	Arrestin-AP2 inh	CAL PDZ FP-1	Tn6 DDE FP	CAL PDZ FP-2
CC[C@]12c3[nH]c4cc(CCC(=O)N(C)C)ccc4c3CCN1C(=O)[C@@H](CC(=O)NCCCN(C)C)C[C@@H]2C(=O)N1CCN(C(=O)C2CC2)CC1	3	10	0	0	-1
COc1cc(/C=C/C(=O)O)ccc1OS(=O)(=O)c1cc(C)ccc1C	8	4	-1	0	-2
Cc1ccc2c(c1)C1CS(=O)(=O)N(Cc3ccccc3)CN1C2 (stereo not given)	2	.	.	-6	.
C[C@H]1COc2cccc(N3CCSCC3)c2S(=O)(=O)N1C	-6	.	.	7	.
O=C1C(=O)N(Cc2ccc(-c3ccc(Cl)nc3)cc2)c2ccc(OC(F)(F)F)cc21	2	.	.	-1	.
O=C(N[C@H](C(=O)N1CCC[C@H]1C(=O)NCCc1ccccc1Cl)C1CCCCC1)c1cccs1	-1	.	.	1	.
CCC(CC)C(=O)NCCc1ccc(OC)c(OC)c1	3	18	0	-7	60*
CCn1c(CSc2nnc3ccccn23)nc2cc(C(=O)O)ccc21	-3	20	0	20*	1
CN(C(=O)CCl)C1CCCc2ccccc21 (stereo not given)	-2	-33	-1	-7	.
CCOCCn1c(=O)c2c(nc3n2CCN3c2ccc(C)cc2)n(C)c1=O	-2	-21	0	3	77*
Nn1c(SCC(=O)Nc2ccc3c(c2)OCCO3)nnc(CCC(=O)O)c1=O	5	-21	1	-5	83*
CC(C)Cn1c(N)c(C(=O)COC(=O)c2cc(F)cc(F)c2)c(=O)n(C)c1=O	-4	21	-3	-2	36*
COc1ccc(-n2c(CNC(=O)COc3ccccc3)n[nH]c2=S)cc1	6	-3	0	-2	41*
CN(C)S(=O)(=O)N1CCN(S(=O)(=O)c2ccccc2)CC1	-5	-11	0	-15	59*
CCCCNS(=O)(=O)c1ccc2nc(SCC(=O)Nc3sccc3C#N)[nH]c2c1	-6	-3	.	-10	35*
CC(C)CNC(=O)COC(=O)CCC(=O)c1ccc(Cl)cc1	-1	-6	41*	-6	13
COc1ccc(N2C(=O)NC(NC(=O)C(C)(C)C)(C(F)(F)F)C2=O)cc1 (stereo not given)	6	40	0	0	-1
COc1ccc(Cl)cc1C(=O)NNC(=O)CNC(=O)c1ccc(C)s1	3	3	1	5	54*
COc1ccc(S[C@]2(C(=O)N3CCN(C(C)=O)CC3)CC(=O)N(C(=O)/C=C/c3ccccc3)[C@@H]2c2ccc(OC)cc2)cc1	2	.	.	3	.
COC(=O)c1cc(-c2ccccc2)sc1NC(=O)CN1C(=O)c2ccccc2C1=O	4	0	0	-3	123*
O=C1CC(c2ccc3c(c2)OCCO3)Oc2ccc([N+](=O)[O-])cc21 (stereo not given)	-1	6	0	-6	79*
COc1ccc(/C=N/NC(=O)c2ccc(CN3C(=O)c4cccc5cccc3c45)cc2)cc1O	1	-3	-1	-12	77*
CCCCOc1ccc(NC(=O)Nc2nnc(C)s2)cc1	-2	0	0	-1	60*
O=C(/C=C/c1ccc(S(=O)(=O)NCc2ccco2)cc1)N1CCN(c2ccccc2)CC1	-7	-12	-1	3	-5
CC(=O)c1ccc(OCc2cc(C(=O)N3CCN(c4ccccc4)CC3C)no2)cc1 (stereo not given)	-9	16	0	3	6
SMILES	Tn7 DDE FP	Arrestin-AP2 inh	CAL PDZ FP-1	Tn6 DDE FP	CAL PDZ FP-2
Cc1ccc(SCC(=O)Nc2ccc3c(c2)C(=O)NC3=O)cc1	-3	-12	-1	-6	-10
COc1ccc(S[C@]2(C(=O)N(C)C)CC(=O)N(c3ccsc3)[C@@H]2c2ccc(OC)cc2)cc1	-5	.	.	5	.
CCCN(CCC)CC(C)(C)NS(=O)(=O)c1ccc(Cl)cc1	-3	8	-1	-1	70*
FC(F)(F)c1cccc(N2CCN(C3=Nc4ccccc4Sc4ccccc43)CC2)c1	-4	.	.	-13	.
CCOCCCNC(=O)N[C@@H](C)C(=O)OC	-1	3	.	-4	62*
COc1ccc(CCN(C)C(=O)C2CCN(Cc3cccc(OC)c3OC)CC2)cc1OC	2	6	4	-1	37*
O=C(CSc1nnc(N2CCCC2)n1-c1cccc(Cl)c1)N1CCN(c2ccccn2)CC1	-3	.	.	-1	.
CCN1c2ccccc2N(C)C1(C)c1ccccc1 (stereo not given)	.	75*	0	.	-1
CC(C)OCCCNC(=O)Cn1ncc2c(=O)oc3ccccc3c21	4	9	1	4	.
O=C(N[C@H]1C[C@@H]2O[C@@H](CO)CC[C@@H]2O[C@@H]1CCc1ccc(-c2cccnc2)cc1)c1cccc(F)c1	1	.	.	0	.
CN1CCN(C(=O)/C(=C/c2cn(S(=O)(=O)N(C)C)c3ccccc23)NC(=O)c2ccccc2F)CC1	4	-11	-2	6	54*
NC(=S)NNC(=O)c1ccccc1Cl	2	6	-1	-1	34*
CCSc1nnc(NC(=O)Cc2ccc(OC)c(S(=O)(=O)N3CCOCC3)c2)s1	1	-7	-1	5	39*
CC(C)NC(=O)COc1coc(CN2CCN(c3ccccc3F)CC2)cc1=O	8	-8	-1	6	60*
O=C(CC1C(=O)NCCN1Cc1ccc(-c2ccccc2)cc1)NCc1ccccc1 (stereo not given)	-4	-9	0	5	0
O=[N+]([O-])c1cc(-c2cnc3ccccc3n2)ccc1Oc1ccc(Cl)cc1	-5	1	-1	-7	+
Cc1cc2cc(CN(Cc3cccs3)S(=O)(=O)c3ccc4c(c3)OCCO4)c(=O)[nH]c2cc1C	3	-1	-2	3	0
Nc1nc(NCC2CCCO2)nc(Nc2cccc(F)c2)c1[N+](=O)[O-] (stereo not given)	-2	3	0	10	79*
CCCn1nnnc1NCc1cccc(Cl)c1	-4	10	-7	5	80*
N#CC1C(=O)NC(=O)CC12CCCCC2 (stereo not given)	6	-17	-3	-1	80*
CSc1ccc(-c2cnc(N3CCC(C(N)=O)CC3)s2)cc1	3	.	.	-3	.
COC(=O)c1ccc(NC(=O)CN2C(=O)NC3(CCC(C)CC3)C2=O)cc1 (stereo not given)	-1	-2	-1	-3	56*
COc1ccc(OC)c(S(=O)(=O)Nc2c(C)n(C)n(-c3ccccc3)c2=O)c1	4	-16	17	0	74*
Cn1c(CN2CCCC2)nc2cc(NC(=O)COc3ccc(Cl)cc3)ccc21	-3	-56	-3	-13	-1
